Here are results for 1 compound from ChEMBL document CHEMBL4665743, “Labdane-Type Diterpenes from the Aerial Parts of Rydingia persica: Their Absolute Configurations and Protective Effects on LPS-Induced Inflammation in Keratinocytes” (2020).

The subject of assay [1] is HaCaT. The assay can be described thus: Anti-inflammatory activity in human HaCaT cells assessed as inhibition of LPS-induced TNF-alpha production at 10 uM after 24 hrs by ELISA relative to LPS alone. It counts as functional. Put shortly: (§1)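 HaCaT keratinocytes (DMEM, 4 g/L glucose, 10% FBS, 1% pen-strep) seeded 5 × 10^3 cells/well and allowed to adhere 24 h. Compounds added for 1 h alone, then with E. coli LPS (5 μg/mL) for 24 h. IL-6 or TNF-α measured in supernatants by ELISA (pg/mL) and expressed as % inhibition vs LPS alone. Indomethacin 10 μM served as reference. Mean ± SEM, n = 3.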
For orientation: An ELISA detects its analyte on a solid surface through an enzyme-linked reagent.

Assay [2] has as its system HaCaT. The assay can be described thus: Anti-inflammatory activity in human HaCaT cells assessed as inhibition of LPS-induced IL-6 production at 10 uM after 24 hrs by ELISA relative to LPS alone. It counts as functional. In short, it runs like this: as §1

As for `COc1ccc2c(c1)c(CC(=O)O)c(C)n2C(=O)c1ccc(Cl)cc1` [INDOMETHACIN], the values for the inhibition at 10 µM in assay [1] and in assay [2] were 77% and 88.5%, respectively.
